Source: PubChem BioAssay (several laboratories)
MIN6 prolif: inducers of beta-cell replication in MIN6 cells | MIN6 cells proliferation, ATPlite luminescence, 48 h; cells starved in 0.2% serum; 100% = growth in 10% serum | proliferation, % at 10 µM | 0.29% of 330,000 active;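 active = compounds whose signal lies at least 3.5 SD above the mean of all wells on their plate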;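 also: 0% = DMSO-treated cells in low-serum medium and 100% = 10% serum control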
Granule exo inh: blocks lytic granule exocytosis. TALL-104 LAMP-1 surface exposure, flow cytometry; cells stimulated with thapsigargin and PMA. AID 651702. 0.66% of 360,000 active. inhibition, % at 10 µM;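 active = inhibition above about 55%, limit read from the data; inconclusive = no clear call, values can overlap the other calls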
UBC13 inh: human UBC13 polyubiquitination inhibition; P61088; UBC13 polyubiquitin chain formation, TR-FRET; inhibition, % at 20 µM; 0.47% of 330,000 active; in the data active = inhibition above about 45%, passing the limit was not always enough; inconclusive = no clear call, values can overlap the other calls
Target sequence (P61088 whole entry, looked up): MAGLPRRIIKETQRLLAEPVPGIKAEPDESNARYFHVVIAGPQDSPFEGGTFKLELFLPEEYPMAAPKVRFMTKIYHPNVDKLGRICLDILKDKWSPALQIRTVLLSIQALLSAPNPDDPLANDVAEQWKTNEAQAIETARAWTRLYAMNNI
Apaf1 inhib: inhibitors of human Apaf-1 apoptosome; O14727; reconstituted apoptosome caspase-3 activity, DEVD-Rh110 fluorescence; inhibition, % at 20 µM; 0.71% of 330,000 active; AID 489030; active = inhibition of at least 40% at 20 µM;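 also: plate controls were DMSO wells for no effect and DEVD-CHO caspase inhibitor wells for full effect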
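Material: reconstituted apoptosome with Apaf-1, cytochrome c, caspase-9, procaspase-3, dATP; medium: pH 7.5 Hepes buffer with CHAPS, BSA, DTT; also added: cytochrome c and DEVD-Rh110 substrate; timing: 30 min plus 50 min, RT; signal: Rh110 fluorescence intensity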
MPTP block: inhibitors of mitochondrial permeability transition pore; isolated mouse mitochondria, Ca2+ swelling absorbance, 30 min; 1.4% of 360,000 active; inhibition, % at 10 µM;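 active = inhibition of 50% or more, scaled per plate between neutral and stimulator controls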;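 also: 0% = DMSO wells given calcium and 100% = 1 mM EGTA wells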
iPSC survival up: hiPSC single-cell survival enhancement. survival enhancement, % at 20 µM. 0.044% of 360,000 active. AID 602274. ATPlite luminescence; 100% = ROCK inhibitor wells, 0% = DMSO; in the data active = survival enhancement above about 18%;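 also: cells exposed to compounds for 16 hours before the ATP read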
MPTP counter: mitochondrial membrane potential, counter-screen. inhibition, % at 10 µM. AID 624504. 78% of 5,000 active. isolated mitochondria, Rhodamine 123 fluorescence. shares compounds with MPTP block; in the data active = inhibition above about 22%;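 also: 0% = DMSO vehicle and 100% = positive control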
MPTP abs DR: dose response confirmation of mitochondrial permeability transition pore inhibitors | IC50, µM | isolated mitochondria swelling, absorbance | 58% of 780 active | AID 651561 | shares compounds with MPTP block; in the data active = IC50 below about 20 µM
MPTP cs DR: counter-screen for mitochondrial permeability transition pore inhibitors, dose response; isolated mitochondria counterscreen, fluorescence read-out; 49% of 780 active; IC50, µM; shares compounds with MPTP block; in the data active = IC50 below about 80 µM
Numbers without * were called inactive; i = inactive; ? = inconclusive; · = not tested or not shown. The list is not random: actives were taken first. Their share in the collection is about 3%.

SMILES | MIN6 prolif | Granule exo inh | UBC13 inh | Apaf1 inhib | MPTP block | iPSC survival up | MPTP counter | others
NCCOc1ccccc1Cc1ccccc1 | 0 | -1 | 13 | -6 | 69* | -2 | -6 | MPTP abs DR=6.7*;MPTP cs DR=>80
O=C(Nc1ccccc1C(=O)O)c1cc(S(=O)(=O)N2CCCCCC2)ccc1Cl | -2 | -15 | -1 | 10 | 0 | 0 | ·
CN(C)/C=C1/Sc2ccccc2C1=O | -1 | -2 | -12 | 4 | -1 | 11 | ·
COc1ccc2cc1Oc1ccc(cc1)CC1c3c(cc(OC)c4c3Oc3cc5c(cc3O4)CCNC5C2)CCN1C (stereo not drawn) | -6 | 18 | 110* | 41* | 78* | -6 | -17
O=C(Nc1cccc(S(=O)(=O)N2CCCCC2)c1)Nc1ccc(Cl)cc1Cl | -6 | 5 | -3 | 12 | 85* | -2 | 73*
COc1ccc(C2CC(c3ccccc3)=NN2c2ccc(N)cc2)cc1 (stereo not drawn) | -3 | 12 | 11 | 7 | 73* | 0 | 71*
O=C(Nc1ccc2c(c1)OCO2)N1CCCC1 | 3 | -1 | -3 | -2 | 82* | -2 | 85*
Cc1cc(/C(N)=N/OC(=O)Nc2cccc(C(F)(F)F)c2)no1 | 7 | -5 | 3 | -24 | 72* | -1 | 88*
Cc1c(Cl)cccc1NC(=S)NCCc1ccc(C(F)(F)F)cc1 | -7 | 1 | 2 | 10 | 98* | -1 | 96*
O=C(Nc1ccc2c(c1)OCO2)NC1(C(F)(F)F)Oc2ccccc2O1 | -5 | 42 | 7 | 4 | 55* | -1 | 60*
COC(=O)c1cc(OC)c(OC)cc1NC(=S)Nc1cc(Cl)ccc1OC | 0 | -2 | 43 | 6 | 24 | -3 | ·
O=C(Nc1cccc(Cl)c1)O/N=C\c1ccncc1 | -1 | -3 | 1 | -14 | 82* | -2 | 93*
C/C(=N\OCc1nc2ccccc2c(=O)n1/N=C/c1cc([N+](=O)[O-])ccc1O)c1ccccc1 | -7 | -3 | -19 | 2 | 74* | -1 | 51*
O=C(CN1C(=O)c2ccccc2S1(=O)=O)Nc1ccc(S(=O)(=O)Nc2ncccn2)cc1 | -7 | 2 | -15 | 7 | 0 | 0 | ·
Cc1cc(C(C#N)c2ccc(Cl)cc2)c(Cl)cc1NC(=O)c1cc(I)cc(I)c1O (stereo not drawn) | -8 | 1 | -23 | 5 | 100* | 1 | 20
COC(=O)c1c(NC(=O)CSc2ncnc3ccccc23)sc(C)c1C | -3 | -11 | 4 | -20 | 8 | 0 | ·
COc1ccc(S(=O)(=O)N2CCCCCC2)cc1C(=O)N(C)CC(=O)Nc1ccccc1C(F)(F)F | 5 | 1 | -12 | 0 | -1 | 1 | ·
CC(=O)Nc1cc2nc(C)n(Cc3ccccc3[N+](=O)[O-])c2nc1C | -3 | -2 | 0 | -19 | 1 | 0 | ·
CN(C)CCCN(C(=O)c1ccc(S(=O)(=O)N2CCCCCC2)cc1)c1nc2c(F)cccc2s1 | -5 | -10 | 16 | -2 | 0 | 0 | ·
O=C(NNC(=O)c1ccco1)c1ccc(NS(=O)(=O)c2cccs2)cc1 | 0 | -3 | -4 | -5 | -1 | 0 | ·
Cc1ccc(SCCC(=O)Nc2ccc(Br)c(C)c2)cc1 | -5 | -3 | 1 | 17 | 86* | 1 | 92*
O=S(=O)(N[C@H]1C[C@@H](NS(=O)(=O)OCC(Cl)(Cl)Cl)C2CCCCC21)OCC(Cl)(Cl)Cl (stereo partly drawn) | · | -4 | · | · | 64* | -2 | 91*
CCOc1ccc(C(=O)N[C@H](C(=O)NNC(=O)c2cccs2)C(C)C)cc1 | -3 | -1 | 0 | -1 | 0 | 0 | ·
C#CCOCCOCCOCCNc1nc(N2CCN(C(=O)[C@H](CCC(=O)O)n3cc(CN)nn3)CC2)nc(N2CCN(C(=O)[C@H](CCCCN)n3cc([C@@H](N)CC(N)=O)nn3)CC2)n1 | 0 | -1 | 16 | -2 | 0 | 1 | ·
Cc1ccc(-c2cc(C(=O)Nc3ccc(S(=O)(=O)N4CC(C)OC(C)C4)cc3)[nH]n2)c(O)c1 (stereo not drawn) | -1 | 1 | 2 | -10 | 51* | 0 | 69*
SMILES | MIN6 prolif | Granule exo inh | UBC13 inh | Apaf1 inhib | MPTP block | iPSC survival up | MPTP counter | others
CC(C)c1ccc2c(c1)CC[C@H]1[C@](C)(CN)CCC[C@]21C | · | 10 | · | · | 88* | -5 | -5 | MPTP abs DR=>100;MPTP cs DR=>80
Cc1cc(C)c(C)c(S(=O)(=O)N2CCN(c3ncnc4ccccc34)CC2)c1C | -8 | -2 | 21 | 21 | 76* | 0 | 104*
Cc1cc2cc(OCc3ccccc3)ccc2n1C | 0 | -5 | 1 | 4 | -1 | -1 | ·
O=C(c1ccccc1)N1CCC(c2nc(-c3ccc(S(=O)(=O)NCC4CCCO4)cc3)no2)CC1 (stereo not drawn) | -3 | -4 | 2 | -8 | 53* | 0 | 62*
Cc1csc2c(N3CCN(C(=S)Nc4ccc(F)cc4F)CC3)ncnc12 | -4 | -11 | 12 | 5 | 92* | 0 | 91*
COc1ccc(CCNC(=O)c2cc(S(=O)(=O)N3CCc4ccccc43)ccc2F)cc1OC | · | -1 | · | · | 0 | 0 | ·
C[C@H]1c2cccc(O)c2C(O)=C2C(=O)[C@]3(O)C(O)=C(C(N)=O)C(=O)[C@@H](N(C)C)[C@@H]3[C@@H](O)[C@@H]21 | -3 | -2 | 11 | 17 | 80* | -1 | 4
O=C(CCN1C(=O)/C(=C/c2ccccc2)SC1=S)NCCCN1CCOCC1 | -1 | -3 | -10 | -6 | 74* | 0 | 4 | MPTP abs DR=i;MPTP cs DR=63*
Cc1cc(OCC(=O)OCC(=O)NCc2cccs2)ccc1Cl | -1 | 42 | -28 | 1 | -1 | 0 | ·
COc1ccccc1N(CCC#N)C(=S)Nc1ccc(S(=O)(=O)N2CCOCC2)cc1 | 3 | -2 | 6 | 2 | -1 | 5 | ·
CS(=O)(=O)c1ccc2nc(NC(=O)Nc3ccccc3F)sc2c1 | -2 | -17 | 11 | -6 | 1 | 0 | ·
O=C(OCc1ccc(Br)cc1)c1ccncc1 | 4 | -8 | 5 | 8 | -2 | 3 | ·
O=C(/C=C/c1ccc([N+](=O)[O-])cc1)Nc1ncc([N+](=O)[O-])s1 | · | -8 | · | · | 83* | 2 | 63*
O=[N+]([O-])c1cc(C(F)(F)F)ccc1NCCNC(=S)Nc1ccc(Cl)cc1 | -4 | 0 | -17 | 12 | 94* | 4 | 70*
Cc1nn(Cc2noc(C(=O)NC3CCC(C)CC3)n2)c(C)c1Br (stereo not drawn) | -8 | -1 | -4 | 6 | 59* | 0 | 58*
CC(C)COc1ccc(S(=O)(=O)NNC(=O)c2cc3ccccc3o2)cc1 | -3 | 18 | -18 | -10 | 60* | 0 | 50*
O=C(Nc1ccc2ccccc2c1)c1ccccc1O | -7 | 24 | 0 | 9 | 98* | -1 | 92*
